Where two headings read alike, the source gives them in different places.
What was measured:
DR5 [1] = experiment: DR5 immunoblot, MDA-MB-468 cells; format: cell-based; details: MDA-MB-468, 24 h; for Effect on DDA-induced DR5 upregulation and oligomerization: with 2.5 μM dMtcyDTDO, 20 μM CEAPIN-A7, 10 μM KIRA-6, 10 μM AMG-44; for DR5 levels and disulfide bonding (electrophoretic mobility): non-reducing immunoblot, dFtcyDTDO 2.5 μM, Tunicamycin 500 ng/ml, PERKi alone
DR5 [2] = experiment: DR5 immunoblot with autophagy/lysosome inhibitors; format: cell-based; details: inhibitor alone, absence of DDA treatment, versus vehicle
[3] = tested on: MDA-MB-468 breast cancer cells; experiment: MTT cell viability assay, MDA-MB-468; format: cell-based; details: 72 h
Procedure, shortened: (§1)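 Cells in 10% FBS–DMEM were seeded at 7,500 per well and kept 24 h at 37°C, then exposed to test compound for 72 h at 37°C. After medium removal they received 0.5 mg/ml MTT in PBS for 1 h at 37°C. Formazan was dissolved in DMSO and absorbance read at 570 and 690 nm. At least quadruplicate technical and three biological replicates were run.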

MET [4] = experiment: MET/PCSK9 maturation; format: cell-based; details: MDA-MB-468, PERKi alone 1 μM, 24 h
protein synthesis = experiment: Protein synthesis assay; format: cell-based; details: 24 h pre-treatment, 2 h pulse
WM793 melanoma cells = experiment: MTT cell viability assay, WM793; format: cell-based; details: 72 h
Procedure, shortened: as §1

MET [5] = experiment: MET/PCSK9 maturation; format: cell-based; details: HepG2, PERKi alone 1 μM, 24 h
Procedure, shortened: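 HepG2 cells were grown in 10% FBS–DMEM at 37°C and 5% CO₂, then treated for 24 h. Cell lysates were run on immunoblots, under reducing conditions for MET.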

DR5 [6] = experiment: DR5 immunoblot, HaCaT keratinocytes; format: cell-based, human; details: 2.5 μM, 24 h, reducing immunoblot
DR5 [7] = experiment: DR5 immunoblot, T47D cells; format: cell-based; details: 2.5 μM, 24 h, reducing immunoblot
DcR2 = DcR2 immunoblot; format: cell-based; details: after dFtcyDTDO treatment
DR5 [8] = experiment: DR5 immunoblot, MCF10A cells; format: cell-based; details: non-transformed MCF10A, 2.5 μM, 24 h, reducing immunoblot
012/LVM2/LR10 tumors = experiment: 012/LVM2/LR10 xenograft tumor study, H&E tumor histology; format: in vivo; details: 10 mg/kg dMtcyDTDO, 20 days, mice bearing 012/LVM2/LR10 tumors, versus vehicle
[9] = Metabolic stability in human liver microsomes; details: supplemented with NADPH (1 mM); substrate 10 μM; 1 mg/ml protein

Cc1ccc2cc(-c3c(C)ccc(C(=O)c4c(-c5ccccc5)n(C)n(-c5ccccc5)c4=O)c3N)ccc2n1 [AMG44]
Effect on DDA-induced DR5 upregulation and oligomerization (DR5 [1]): potentiated DDA-induced DR5 upregulation and oligomerization

CO/C1=C\C(C)=C\[C@@H](C)[C@@H](O)[C@@H](C)C/C(C)=C/C=C/[C@H](OC)[C@@H]([C@@H](C)[C@@H](O)[C@H](C)[C@@]2(O)C[C@@H](O)[C@H](C)[C@@H](C(C)C)O2)OC1=O [Bafilomycin A1]
DR5 levels (DR5 [2]): increased levels of monomeric and oligomeric DR5 isoforms

O=C(Nc1cnn(Cc2ccc(C(F)(F)F)cc2C(F)(F)F)c1)c1cc(-c2ccco2)on1 [CEAPIN-A7]
Effect on DDA-induced DR5 upregulation and oligomerization (DR5 [1]): without effect

CCN(CC)CCCC(C)Nc1ccnc2cc(Cl)ccc12 (stereo not drawn) [Chloroquine]
DR5 levels (DR5 [2]): increased DR5 levels

CC(C)(C)c1nc(-c2ccc(NC(=O)Nc3cccc(C(F)(F)F)c3)c3ccccc23)c2c(N)nccn12 [KIRA-6]
Effect on DDA-induced DR5 upregulation and oligomerization (DR5 [1]): negated DR5 and TNFR1 upregulation by DDA treatment

Cn1cc(-c2ccc3c(c2)CCN3C(=O)Cc2cccc(C(F)(F)F)c2)c2c(N)ncnc21 [PERKi]
Cell viability (MTT) ([3]; PERKi alone): little effect on cell viability
Effect on dFtcyDTDO cytotoxicity (MTT) ([3]; combination with dFtcyDTDO): strongly potentiated dFtcyDTDO cytotoxicity
MET or PCSK9 processing (MET [4]): no effect on MET or PCSK9 processing
Protein synthesis (3H-Leucine incorporation) in the presence of Tunicamycin (protein synthesis): increased protein synthesis
Protein synthesis (3H-Leucine incorporation) in the presence of dFtcyDTDO (protein synthesis): further decreased protein synthesis
Cell viability (MTT) (WM793 melanoma cells; PERKi alone): little effect on cell viability
Effect on dFtcyDTDO cytotoxicity (MTT) (WM793 melanoma cells; combination with dFtcyDTDO): strongly potentiated dFtcyDTDO cytotoxicity
DR5 levels and disulfide bonding (electrophoretic mobility) (DR5 [1]): no discernable effect
MET or PCSK9 processing (MET [5]): no effect on MET or PCSK9 processing

CC(C)(O)CNc1ncc(-c2ccnc(Nc3ccnc(Cl)c3)n2)c(CC2CC2)n1 [VPS34i]
DR5 levels (DR5 [2]): increased DR5 expression to a similar extent as Bafilomycin

O=S1(=O)CC2CC(F)C(F)CC2CS1 (stereo not drawn) [dFtcyDTDO]
DR5 levels (DR5 [6]): did not increase DR5 levels
DR5 levels (DR5 [7]): increased DR5 levels
t1/2 in human liver microsomes: > 60 min
DcR2 levels (DcR2): upregulation of DcR2
DR5 levels and disulfide bonding (electrophoretic mobility) (DR5 [1]): altered DR5 levels and disulfide bonding
DR5 levels (DR5 [8]): did not increase DR5 levels

CO[C@H]1C[C@@H]2CS(=O)(=O)SC[C@H]2C[C@@H]1OC [dMtcyDTDO]
DR5 levels (DR5 [6]): did not increase DR5 levels
Breast tumor tissue histology (H&E) (012/LVM2/LR10 tumors): extensive death of tumor tissue
t1/2 in human liver microsomes [9]: 47.9 min
DR5 levels (DR5 [8]): did not increase DR5 levels

O=S1(=O)CC2CCCCC2CS1 (stereo not drawn) [tcyDTDO]
t1/2 in human liver microsomes: 11.9 min

Tunicamycin
DR5 levels and disulfide bonding (electrophoretic mobility) (DR5 [1]): increased DR5 levels without altering its mobility

Reference: paper PMC11989202 (Molecular cancer research : MCR, 2025)
